Data: article PMC5801006 (European journal of medicinal chemistry, 2017)
Like-named read-outs stand apart in the source and are kept apart here.

Experiments:
Panc02 = test: MTT viability, 48 h; format: cell-based, mouse; details: read-out: Activity, EC50 Panc02
MIAPaCa-2 = test: MTT viability, 48 h; format: cell-based, human; details: read-out: Activity, EC50 MIAPaCa-2, 48 hr treatment
BxPC3 = test: MTT viability, 48 h; format: cell-based, human; details: read-out: Activity, EC50 BxPC3
[1] = test system: pancreatic cancer cell lines; test: MTT viability, summary over the panel of pancreatic cancer cell lines; details: 48 h, read-out: Cytotoxic EC50 values in most of the cell lines studied
[2] = format: in vivo; details: for PCV: 7 at 750nmol/100μL, 1 and 2 at 1500nmol/100 μL, 2 weeks, n = 3, control 47.5 ± 3; for Necropsy/histology findings (pulmonary metastases, nephropathy) / Mouse weight at necropsy: after 2 weeks daily i.p. treatment; for Mouse weight at necropsy: vehicle 19.5± 0.5; for Treatment-related deaths: 750 nmol/100μL i.p. daily for two weeks
KP02 tumors = test: In vivo tumor growth, subcutaneous KP02 tumors in C57BL/6 mice
σ1 receptor = σ1 receptor (Homo sapiens, UniProt Q99720); test: σ1 binding by flow cytometry in MCF7σ1 cells; details: displacement of σ1 fluorescent compound, 0.1 nmol/L-10 μM
Summary of the method: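 MCF7 cells engineered for σ1 (DMEM, 10% FBS) incubated with test compound at 0.1, 1, 10, 100 nmol/L, 1 and 10 μM. Then 100 nmol/L σ1 fluorescent probe added for 75 min at 37 °C, with F390 (10 μM) co-incubated to mask σ2. Cells washed twice with PBS, detached (10 min, 37 °C), pelleted and resuspended in PBS. Fluorescence read by flow cytometry through a 530 nm band-pass filter, 50,000 events per sample.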

KP02 = test: MTT viability, 48 h; format: cell-based, mouse; details: read-out: Activity, EC50 KP02
P-gp = P-gp (Homo sapiens, UniProt P08183); test: Calcein-AM assay in MDCK-MDR1 cells; format: cell-based; details: n.a. = not active, mean of n ≥ 3 ± SEM
KP02 tumor cells = test: ROS involvement: MTT viability with antioxidants α-tocopherol or NAC; format: cell-based, mouse; details: KP02, 4 μM compound 48 h; for Rescue of cell death by NAC: 100 μM NAC; for Rescue of cell death by α-tocopherol: 100 μM α-tocopherol 1 hour prior
caspase-3 in KP02 cells = test: Caspase-3 activation; format: cell-based, mouse; details: KP02, 25 μM, 5 hours, relative to vehicle
Summary of the method: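 KP02 cells (DMEM/Ham's F-12 1:1, 10% FBS, 37 °C, 5% CO2) seeded at 1 × 10^4/well 24 h before treatment. Exposed to 25 μM test compound for 5 h, with or without α-tocopherol (100 μM) or Z-DEVD-FMK (1 μM). Caspase-Glo reagent with luminogenic caspase substrate added, shaken 30 s, then 90 min at room temperature. Luminescence read relative to DMSO-treated cells. Triplicates; n ≥ 3 independent experiments, mean ± SEM.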

KCKO = test: MTT viability, 48 h; format: cell-based, mouse; details: read-out: Activity, EC50 KCKO
Panc-1 = test: MTT viability, 48 h; format: cell-based, human; details: read-out: Activity, EC50 Panc-1
AsPC1 = test: MTT viability, 48 h; format: cell-based, human; details: read-out: Activity, EC50 AsPC1
[3] = test system: mitochondrial superoxide in KP02 cells; test: Mitochondrial superoxide detection; format: cell-based, mouse; details: KP02, 50 μM, 2 hours, MitoSOX Red
Summary of the method: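 KP02 cells seeded in 12-well plates 24 h ahead, then exposed to 50 μM test compound for 2 h at 37 °C, with or without α-tocopherol. Stained with MitoSOX Red (5 μM); after 2 h, washed with PBS, harvested with trypsin/EDTA and washed again. Oxidised dye (emission ~580 nm) read by flow cytometry in FL3 as mean fluorescence intensity. Triplicates.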

[4] = test system: pancreatic cancer cell lines
[5] = 750 nmol/100μL vehicle i.p. daily for two weeks, vehicle mean 596 mm^3
[6] = 1500 nmol/100μL vehicle i.p. daily for two weeks, vehicle mean 592 mm^3

Sequence of P-gp (P08183 whole entry): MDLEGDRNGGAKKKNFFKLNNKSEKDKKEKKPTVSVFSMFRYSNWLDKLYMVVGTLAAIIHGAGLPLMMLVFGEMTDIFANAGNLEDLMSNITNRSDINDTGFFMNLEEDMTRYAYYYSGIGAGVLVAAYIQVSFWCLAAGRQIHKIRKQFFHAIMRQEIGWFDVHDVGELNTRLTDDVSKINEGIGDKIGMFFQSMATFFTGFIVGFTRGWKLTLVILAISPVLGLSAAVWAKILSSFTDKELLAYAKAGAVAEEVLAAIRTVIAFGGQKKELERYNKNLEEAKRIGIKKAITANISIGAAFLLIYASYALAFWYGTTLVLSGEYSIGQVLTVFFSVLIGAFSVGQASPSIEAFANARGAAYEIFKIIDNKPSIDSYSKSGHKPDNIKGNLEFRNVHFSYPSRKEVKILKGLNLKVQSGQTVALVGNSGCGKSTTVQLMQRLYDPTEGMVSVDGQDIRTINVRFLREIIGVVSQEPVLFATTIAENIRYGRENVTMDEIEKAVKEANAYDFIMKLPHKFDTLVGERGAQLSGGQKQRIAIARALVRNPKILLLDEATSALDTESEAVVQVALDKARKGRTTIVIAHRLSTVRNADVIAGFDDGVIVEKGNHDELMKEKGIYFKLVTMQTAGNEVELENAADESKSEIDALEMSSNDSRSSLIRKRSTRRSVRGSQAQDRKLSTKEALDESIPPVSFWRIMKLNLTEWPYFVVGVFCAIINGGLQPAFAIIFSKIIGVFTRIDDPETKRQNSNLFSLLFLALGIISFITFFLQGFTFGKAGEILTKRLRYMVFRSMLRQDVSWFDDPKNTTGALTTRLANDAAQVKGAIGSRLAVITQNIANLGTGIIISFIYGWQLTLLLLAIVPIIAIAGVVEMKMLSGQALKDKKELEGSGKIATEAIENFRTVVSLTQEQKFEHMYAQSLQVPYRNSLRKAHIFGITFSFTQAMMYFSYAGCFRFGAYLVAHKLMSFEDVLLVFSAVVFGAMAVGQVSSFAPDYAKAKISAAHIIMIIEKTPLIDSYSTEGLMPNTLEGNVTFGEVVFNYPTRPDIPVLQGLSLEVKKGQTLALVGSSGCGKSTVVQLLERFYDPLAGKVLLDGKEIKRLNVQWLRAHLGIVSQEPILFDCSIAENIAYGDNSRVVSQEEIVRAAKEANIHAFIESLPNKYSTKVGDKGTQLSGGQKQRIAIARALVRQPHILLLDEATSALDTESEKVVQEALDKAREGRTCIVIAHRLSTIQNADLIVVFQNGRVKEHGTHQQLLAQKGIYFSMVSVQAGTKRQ
Sequence of σ1 receptor (Q99720 whole entry): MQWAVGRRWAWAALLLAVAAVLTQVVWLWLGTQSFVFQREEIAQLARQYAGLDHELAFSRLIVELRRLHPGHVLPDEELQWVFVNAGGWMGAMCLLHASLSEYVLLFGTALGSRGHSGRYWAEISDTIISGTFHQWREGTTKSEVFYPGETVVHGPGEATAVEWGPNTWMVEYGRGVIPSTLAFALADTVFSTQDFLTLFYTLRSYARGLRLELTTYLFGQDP

Compound	EC50 (Panc02; Mus musculus, Panc02, 48 h)	EC50 (MIAPaCa-2)	EC50 (BxPC3; Homo sapiens, BXPC-3, 48 h)	PCV [2]	Necropsy/histology findings (pulmonary metastases, nephropathy) [2]	Mouse weight at necropsy [2]	Mean tumor volume after conclusion of treatment (KP02 tumors; [5])	Interaction with the σ1 receptor (σ1 receptor)	EC50 (KP02; Mus musculus, 48 h)	P-gp EC50 (P-gp)	Rescue of cell death by α-tocopherol (KP02 tumor cells)	Increase of caspase-3 activity (caspase-3 in KP02 cells)	EC50 (KCKO; Mus musculus, 48 h)	EC50 (AsPC1; Homo sapiens, ASPC1, 48 h)	other results
CN(C)C(=S)N/N=C1\C(=O)Nc2ccccc21 [Compound 7, (Z)-N,N-Dimethyl-2-(2-oxoindolin-3-ylidene)hydrazinecarbothioamide]	1.21 ± 0.1 µM	18.3 ± 2.1 µM	2.52 ± 0.5 µM	42.65 ± 2.85%	foci of pulmonary metastases of the implanted tumor and a mild chronic progressive nephropathy	19.5 ± 0.5 grams	328 mm^3	ruled out	2.83 ± 0.6 µM	completely abolished the interaction with the P-gp	no cells were rescued	did not activate the caspase-3 at all	3.14 ± 0.4 µM	2.17 ± 0.3 µM	EC50 [1]: 1.21 to 3.14 µM; Rescue of cell death by NAC (KP02 tumor cells): even higher levels of cell death; EC50 (Panc-1; Homo sapiens, PANC-1, 48 h): > 100 µM
NC(=S)N/N=C1\C(=O)Nc2ccccc21 [Compound 8, (Z)-2-(2-Oxoindolin-3-ylidene)hydrazinecarbothioamide]	> 100 µM	–	> 100 µM	–	–	–	–	–	> 100 µM	completely abolished the interaction with the P-gp	–	–	> 100 µM	> 100 µM	–
COc1cc2c(cc1OC)C(=O)N(CCCCN1C(=O)/C(=N\NC(=S)N(C)C)c3ccccc31)CC2 [Compound 9, (Z)-2-(1-(4-(6,7-Dimethoxy-1-oxo-3,4-dihydroisoquinolin-2(1H)-yl)butyl)-2-oxoindolin-3-ylidene)-N,N-dimethylhydrazinecarbothioamide]	2.18 ± 0.3 µM	–	5.93 ± 0.7 µM	–	–	–	–	–	5.62 ± 1.1 µM	–	rescued the pancreatic cancer cells	did not activate the caspase-3 at all	4.51 ± 0.8 µM	5.74 ± 0.5 µM	Rescue of cell death by NAC (KP02 tumor cells): even higher levels of cell death
CCCCN1CCc2cc(OC)c(OC)cc2C1 [Compound 10, N-Butyl-6,7-dimethoxy-1,2,3,4-tetrahydroisoquinoline]	> 100 µM	–	> 100 µM	–	–	–	–	–	> 100 µM	–	–	–	> 100 µM	> 100 µM	–
CCCCN1CCN(C2CCCCC2)CC1 [Compound 11, 1-Butyl-4-cyclohexyl-piperazine]	> 100 µM	–	> 100 µM	–	–	–	–	–	> 100 µM	complete loss of interaction with P-gp	–	–	> 100 µM	> 100 µM	–
(Z)-2-(1-(4-(6,7-Dimethoxy-3,4-dihydroisoquinolin-2(1H)-yl)butyl)-2-oxoindolin-3-ylidene)-N,N-dimethylhydrazinecarbothioamide [Compound 1]	–	14.6 ± 2.2 µM	–	45.45 ± 4.15%	not noticed	17.5 ± 0.5 grams	statistically similar to vehicle	ruled out	–	–	rescued the pancreatic cancer cells	did not activate the caspase-3 at all	–	–	EC50 (Panc02; 48 hr treatment, MTT): 1.33 ± 0.2 µM; EC50 (BxPC3; 48 hr treatment, MTT): 2.34 ± 0.8 µM; Treatment-related deaths [2]: without experiencing any treatment-related deaths; Mean tumor volume after conclusion of treatment (KP02 tumors; [6]): 205 mm^3; Mitochondrial superoxide production, increase of mean fluorescence intensity [3]: 6 fold; EC50 [4]: 1.17 to 14.7 µM; EC50 (KP02; 48 hr treatment, MTT): 6.92 ± 0.9 µM; EC50 (KCKO; 48 hr treatment, MTT): 6.49 ± 1 µM; EC50 (Panc-1; 48 hr treatment, MTT): 14.6 ± 2.1 µM; EC50 (AsPC1; 48 hr treatment, MTT): 2.01 ± 0.6 µM
(Z)-2-[1-[4-(4-Cyclohexylpiperazin-1-yl)butyl]-2-oxoindolin-3-ylidene]-N,N-dimethylhydrazinecarbothioamide [Compound 2]	–	10.8 ± 1.3 µM	–	51 ± 3.8%	not noticed	19 ± 1 grams	statistically similar to vehicle	ruled out	–	–	rescued the pancreatic cancer cells	6 fold	–	–	EC50 (Panc02; 48 hr treatment, MTT): 1.17 ± 0.4 µM; EC50 (BxPC3; 48 hr treatment, MTT): 6.15 ± 0.6 µM; Treatment-related deaths [2]: without experiencing any treatment-related deaths; Mean tumor volume after conclusion of treatment (KP02 tumors; [6]): 196 mm^3; Mitochondrial superoxide production, increase of mean fluorescence intensity [3]: 20 fold; EC50 [4]: 1.17 to 14.7 µM; EC50 (KP02; 48 hr treatment, MTT): 7.32 ± 0.8 µM; EC50 (KCKO; 48 hr treatment, MTT): 6.18 ± 0.3 µM; EC50 (Panc-1; 48 hr treatment, MTT): 8.73 ± 0.8 µM; EC50 (AsPC1; 48 hr treatment, MTT): 3.86 ± 0.2 µM
